{"source": "ChEMBL document CHEMBL1212858", "about": "“New bioactive halenaquinone derivatives from South Pacific marine sponges of the genus Xestospongia” (Bioorg Med Chem, 2010)", "key": {"[1]": {"test_system": "Vero", "assay": "Cytotoxicity against african green monkey Vero cells assessed as inhibition of [3H]hypoxanthine incorporation after 48 hrs", "format": "cell-based", "conditions": "Chlorocebus sabaeus", "how_it_was_run": "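VERO cells (10^5 cells/well) exposed 48 h to serial dilutions in culture medium of a 10 mg/mL DMSO mother solution; growth inhibition by 3H-hypoxanthine incorporation (9.25 kBq/well). Highest concentration tested 20 µg/mL. IC50 read graphically from inhibition-versus-concentration plots; triplicates on three independent occasions, mean ± SEM (n = 3). Doxorubicin positive control.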"}, "[2]": {"molecular_target": "Protein farnesyltransferase (Homo sapiens, UniProt P49354+P49356)", "assay": "Inhibition of human FTase after 15 mins by fluorimetric analysis", "format": "protein-complex assay", "how_it_was_run": "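Partially purified human FTase (1.5 mg/mL, 5 µL per 1 mL peptide solution) with dansyl-GCVLS peptide in Tris/HCl pH 7.5 buffer with DTT, MgCl2, ZnCl2 and 0.18% octyl-D-glucopyranoside in place of CHAPS. Inhibitors added from DMSO; started with farnesyl pyrophosphate (10 µM stock). Fluorescence (ex 340/em 486 nm) read 15 min at 30 °C; duplicates, run twice.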"}, "[3]": {"test_system": "Plasmodium falciparum", "assay": "Antiplasmodial activity against chloroquine-resistant Plasmodium falciparum FcB1 after 48 hrs", "format": "functional, organism-based", "conditions": "FcB1/Columbia", "how_it_was_run": "(§1)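 Ring-stage P. falciparum cultures synchronised by magnetic purification plus D-sorbitol lysis. Compounds from a 10 mg/mL DMSO mother solution were serially diluted in culture medium and incubated 48 h with parasitised erythrocytes (2% haematocrit, 1% parasitaemia). Growth was followed by 3H-hypoxanthine incorporation (9.25 kBq/well). IC50 was read graphically from inhibition–concentration plots. Triplicates, three independent experiments; chloroquine as positive control.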"}, "[4]": {"molecular_target": "T1, Phospholipase A2 (Apis mellifera, UniProt P00630)", "T1 sequence (P00630 whole entry)": "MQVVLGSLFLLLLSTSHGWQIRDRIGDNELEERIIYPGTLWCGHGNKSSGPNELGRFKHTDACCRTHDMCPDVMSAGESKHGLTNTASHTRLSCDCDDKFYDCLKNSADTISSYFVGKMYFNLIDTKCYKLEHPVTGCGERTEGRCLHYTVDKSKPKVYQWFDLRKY", "assay": "Inhibition of bee venom phospholipase A2 after 5 mins by spectrophotometric analysis", "how_it_was_run": "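Colorimetric assay with Apis mellifera venom PLA2, added as 2 µL of a 1 mg/mL […]. Test material in DMSO was preincubated with the enzyme for 1 h at 25 °C. Substrate solution was then added: L-α-phosphatidylcholine 3.5 mM, phenol red 0.055 mM, NaCl 100 mM, CaCl2 10 mM, Triton 7 mM, pH 7.6. Absorbance at 550 nm was read at 0 and 5 min, in duplicate. Manoalide as positive control.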"}, "[5]": {"test_system": "Plasmodium falciparum", "assay": "Antiplasmodial activity against chloroquine-sensitive Plasmodium falciparum 3D7 after 48 hrs", "format": "functional, organism-based", "conditions": "3D7, 48 h", "how_it_was_run": "as §1"}, "[6]": {"assay": "Inhibition of Saccharomyces cerevisiae FTase after 15 mins by fluorimetric analysis", "how_it_was_run": "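Partially purified recombinant yeast FTase (2.2 mg/mL, 0.1 mL per 7.0 mL peptide solution) with dansyl-GCVLS peptide in 53 mM Tris/HCl pH 7.5, 5.8 mM DTT, 6 mM MgCl2, 12 µM ZnCl2, 0.09% CHAPS. Inhibitors added from DMSO; started with farnesyl pyrophosphate (10 µM stock). Fluorescence (ex 340/em 486 nm) followed 15 min at 30 °C; duplicates, run twice.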"}, "[7]": {"assay": "Selectivity ratio of IC50 for african green monkey (Cercopithecus aethiops) Vero cells to IC50 for chloroquine-resistant Plasmodium falciparum FcB1", "format": "ADME, cell-based", "conditions": "read-out: Ratio IC50", "how_it_was_run": "(§2)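 Compounds were serially diluted from a 10 mg/mL DMSO stock into medium and added to VERO cells (10^5 cells/well) or to synchronised ring-stage P. falciparum (2% haematocrit, 1% parasitaemia). Read-out was 3H-hypoxanthine incorporation, with IC50 read graphically. Triplicates, three independent times; doxorubicin and chloroquine as controls.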"}, "[8]": {"assay": "Selectivity ratio of IC50 for african green monkey (Cercopithecus aethiops) Vero cells to IC50 for chloroquine-sensitive Plasmodium falciparum 3D7", "format": "ADME, cell-based", "conditions": "read-out: Ratio IC50", "how_it_was_run": "as §2"}}, "note": "Structures can show the parent of a compound that is named as a salt."}
{"smiles": "C[C@@]12CCC(=O)c3coc(c31)C(=O)c1cc3c(O)ccc(OS(=O)(=O)O)c3cc12", "note": "[HALENAQUINOL SULFATE SODIUM]", "values": [{"measurement": "IC50", "setting": "[1]", "value": "> 48", "unit": "µM"}, {"measurement": "IC50", "setting": "[2]", "value": 21.5, "unit": "µM"}, {"measurement": "IC50", "setting": "[3]", "value": "> 24", "unit": "µM"}, {"measurement": "IC50", "setting": "[4]", "value": 1000, "unit": "µM"}, {"measurement": "IC50", "setting": "[5]", "value": "> 24", "unit": "µM"}, {"measurement": "IC50", "setting": "[6]", "value": 16.1, "unit": "µM"}]}
{"smiles": "CC1=C(CC/C(C)=C/CCC2=CC[C@H](C3=CC(=O)O[C@H]3O)O[C@H]2O)C(C)(C)CCC1", "note": "[MANOALIDE]", "values": [{"measurement": "IC50", "setting": "[4]", "value": 0.5, "unit": "µM"}]}
{"smiles": "C[C@@]12CCC(=O)c3coc(c31)C(=O)c1cc3c(cc12)C(=O)C1=C(NCCS1(=O)=O)C3=O", "note": "[3-KETOADOCIAQUINONE B]", "values": [{"measurement": "IC50", "setting": "[1]", "value": "> 45", "unit": "µM"}, {"measurement": "IC50", "setting": "[2]", "value": 9.27, "unit": "µM"}, {"measurement": "IC50", "setting": "[3]", "value": 3.89, "unit": "µM"}, {"measurement": "IC50", "setting": "[4]", "value": 105, "unit": "µM"}, {"measurement": "selectivity ratio", "setting": "[7]", "value": 5}, {"measurement": "IC50", "setting": "[5]", "value": 4.12, "unit": "µM"}, {"measurement": "IC50", "setting": "[6]", "value": 3.75, "unit": "µM"}, {"measurement": "selectivity ratio", "setting": "[8]", "value": 5}]}
{"smiles": "C[C@@]12CCC(=O)c3coc(c31)C(=O)c1cc3c(cc12)C(=O)C1=C(C3=O)S(=O)(=O)CCN1", "note": "[3-KETOADOCIAQUINONE A]", "values": [{"measurement": "IC50", "setting": "[1]", "value": "> 45", "unit": "µM"}, {"measurement": "IC50", "setting": "[2]", "value": 4.19, "unit": "µM"}, {"measurement": "IC50", "setting": "[3]", "value": 1.08, "unit": "µM"}, {"measurement": "IC50", "setting": "[4]", "value": 140, "unit": "µM"}, {"measurement": "selectivity ratio", "setting": "[7]", "value": 5}, {"measurement": "IC50", "setting": "[5]", "value": 1.67, "unit": "µM"}, {"measurement": "IC50", "setting": "[6]", "value": 1.48, "unit": "µM"}, {"measurement": "selectivity ratio", "setting": "[8]", "value": 5}]}
{"smiles": "COc1cccc2c1C(=O)c1c(O)c3c(c(O)c1C2=O)C[C@@](O)(C(=O)CO)C[C@@H]3O[C@H]1C[C@H](N)[C@H](O)[C@H](C)O1", "note": "[DOXORUBICIN]", "values": [{"measurement": "IC50", "setting": "[1]", "value": 5.12, "unit": "µM"}]}
{"smiles": "C[C@@]12CC[C@H](O)[C@@H]3COC(=C31)C(=O)c1cc3c(cc12)C(O)CCC3=O", "note": "(stereo partly specified) [XESTOSAPROL A]", "values": [{"measurement": "IC50", "setting": "[1]", "value": "> 58", "unit": "µM"}, {"measurement": "IC50", "setting": "[2]", "value": "> 30", "unit": "µM"}, {"measurement": "IC50", "setting": "[3]", "value": "> 29", "unit": "µM"}, {"measurement": "IC50", "setting": "[4]", "value": 1000, "unit": "µM"}, {"measurement": "IC50", "setting": "[5]", "value": "> 29", "unit": "µM"}, {"measurement": "IC50", "setting": "[6]", "value": "> 30", "unit": "µM"}]}
{"smiles": "CO[C@]12OC(O)C3=C1[C@@](C)(CCC3=O)c1cc3c(OS(=O)(=O)O)ccc(O)c3cc1C2=O", "note": "(stereo partly specified) [XESTOSAPROL C METHYLACETAL]", "values": [{"measurement": "IC50", "setting": "[1]", "value": "> 42", "unit": "µM"}, {"measurement": "IC50", "setting": "[2]", "value": 4.34, "unit": "µM"}, {"measurement": "IC50", "setting": "[3]", "value": "> 21", "unit": "µM"}, {"measurement": "IC50", "setting": "[4]", "value": 570, "unit": "µM"}, {"measurement": "IC50", "setting": "[5]", "value": "> 21", "unit": "µM"}, {"measurement": "IC50", "setting": "[6]", "value": 6.71, "unit": "µM"}]}
{"smiles": "C[C@@]12CCC(=O)c3coc(c31)C(=O)c1cc3c(cc12)C(=O)C=CC3=O", "note": "[HELENAQUINONE]", "values": [{"measurement": "IC50", "setting": "[1]", "value": "> 60", "unit": "µM"}, {"measurement": "IC50", "setting": "[2]", "value": 0.93, "unit": "µM"}, {"measurement": "IC50", "setting": "[3]", "value": "> 30", "unit": "µM"}, {"measurement": "IC50", "setting": "[4]", "value": 3.7, "unit": "µM"}, {"measurement": "IC50", "setting": "[5]", "value": "> 30", "unit": "µM"}, {"measurement": "IC50", "setting": "[6]", "value": 1.57, "unit": "µM"}]}
{"smiles": "C[C@@]12CC[C@H](O)[C@@H]3COC(=C31)C(=O)c1cc3c(cc12)C(=O)CC[C@@H]3O", "note": "[TETRAHYDROHALENAQUINONE A]", "values": [{"measurement": "IC50", "setting": "[1]", "value": "> 58", "unit": "µM"}, {"measurement": "IC50", "setting": "[2]", "value": "> 30", "unit": "µM"}, {"measurement": "IC50", "setting": "[3]", "value": "> 29", "unit": "µM"}, {"measurement": "IC50", "setting": "[4]", "value": 600, "unit": "µM"}, {"measurement": "IC50", "setting": "[5]", "value": "> 29", "unit": "µM"}, {"measurement": "IC50", "setting": "[6]", "value": "> 30", "unit": "µM"}]}
{"smiles": "CC1=CCCC2(C)C1=C(O)C(=O)c1cc3c(cc12)C(=O)C=CC3=O", "note": "(stereo unspecified) [ORHALQUINONE]", "values": [{"measurement": "IC50", "setting": "[1]", "value": "> 62", "unit": "µM"}, {"measurement": "IC50", "setting": "[2]", "value": 0.41, "unit": "µM"}, {"measurement": "IC50", "setting": "[3]", "value": 9.22, "unit": "µM"}, {"measurement": "IC50", "setting": "[4]", "value": 1570, "unit": "µM"}, {"measurement": "selectivity ratio", "setting": "[7]", "value": 5}, {"measurement": "IC50", "setting": "[5]", "value": 10.9, "unit": "µM"}, {"measurement": "IC50", "setting": "[6]", "value": 0.4, "unit": "µM"}, {"measurement": "selectivity ratio", "setting": "[8]", "value": 5}]}
